# Measured values taken from PubChem BioAssay.
# The source made the active and inactive calls.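 The calls were made as follows, unless noted: active = viability at or below 10% of carrier control in both of two separate runs; inconclusive = viability at or below 10% in only one of the two runs; inactive = the rest.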
# What was measured:
# [1] = target: Pantothenate synthetase (Mycobacterium tuberculosis (strain ATCC 25618 / H37Rv)) (UniProt P9WIL5); experiment: Recombinant Mtb pantothenate synthetase (PanC) inhibitors, coupled enzyme, confirmatory (AID 375; call rule not given here;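 also: 0% = full reaction with vehicle and 100% = no enzyme background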); details: coupled enzyme assay; at 10 µM, stronger effect = higher value
# Sequence of Pantothenate synthetase (Mycobacterium tuberculosis (strain ATCC 25618 / H37Rv)) (P9WIL5 whole entry, looked up): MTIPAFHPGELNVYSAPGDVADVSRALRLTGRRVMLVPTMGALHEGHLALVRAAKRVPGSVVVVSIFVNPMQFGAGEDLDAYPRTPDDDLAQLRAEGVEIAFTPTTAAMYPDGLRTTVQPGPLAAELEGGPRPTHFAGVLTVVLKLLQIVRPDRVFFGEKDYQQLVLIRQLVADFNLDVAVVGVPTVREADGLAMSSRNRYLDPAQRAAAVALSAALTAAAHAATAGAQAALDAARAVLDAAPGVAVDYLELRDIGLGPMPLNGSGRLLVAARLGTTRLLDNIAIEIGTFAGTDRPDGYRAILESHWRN
# [2] = reducers of endogenous Her2 protein level, primary screen, SKBR3 breast tumor cells, AlphaScreen, ATP viability (AID 461;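 active = Her2 level under about 52% in both replicate screens, with viability over 70% of control, limit read from the data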;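 as to Her2 level: lower value means less Her2 protein in the cells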;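 as to viability: percent of carrier control wells set as 100% viability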); details: 18-24 h, measured here: SKBR3 viability, ATP luminescence, at 10 µM
# [3] = target: Receptor tyrosine-protein kinase erbB-2 (Homo sapiens) (UniProt P04626); experiment: as above; details: 18-24 h, at 10 µM, stronger effect = lower value
# Sequence of Receptor tyrosine-protein kinase erbB-2 (Homo sapiens) (P04626 whole entry, looked up): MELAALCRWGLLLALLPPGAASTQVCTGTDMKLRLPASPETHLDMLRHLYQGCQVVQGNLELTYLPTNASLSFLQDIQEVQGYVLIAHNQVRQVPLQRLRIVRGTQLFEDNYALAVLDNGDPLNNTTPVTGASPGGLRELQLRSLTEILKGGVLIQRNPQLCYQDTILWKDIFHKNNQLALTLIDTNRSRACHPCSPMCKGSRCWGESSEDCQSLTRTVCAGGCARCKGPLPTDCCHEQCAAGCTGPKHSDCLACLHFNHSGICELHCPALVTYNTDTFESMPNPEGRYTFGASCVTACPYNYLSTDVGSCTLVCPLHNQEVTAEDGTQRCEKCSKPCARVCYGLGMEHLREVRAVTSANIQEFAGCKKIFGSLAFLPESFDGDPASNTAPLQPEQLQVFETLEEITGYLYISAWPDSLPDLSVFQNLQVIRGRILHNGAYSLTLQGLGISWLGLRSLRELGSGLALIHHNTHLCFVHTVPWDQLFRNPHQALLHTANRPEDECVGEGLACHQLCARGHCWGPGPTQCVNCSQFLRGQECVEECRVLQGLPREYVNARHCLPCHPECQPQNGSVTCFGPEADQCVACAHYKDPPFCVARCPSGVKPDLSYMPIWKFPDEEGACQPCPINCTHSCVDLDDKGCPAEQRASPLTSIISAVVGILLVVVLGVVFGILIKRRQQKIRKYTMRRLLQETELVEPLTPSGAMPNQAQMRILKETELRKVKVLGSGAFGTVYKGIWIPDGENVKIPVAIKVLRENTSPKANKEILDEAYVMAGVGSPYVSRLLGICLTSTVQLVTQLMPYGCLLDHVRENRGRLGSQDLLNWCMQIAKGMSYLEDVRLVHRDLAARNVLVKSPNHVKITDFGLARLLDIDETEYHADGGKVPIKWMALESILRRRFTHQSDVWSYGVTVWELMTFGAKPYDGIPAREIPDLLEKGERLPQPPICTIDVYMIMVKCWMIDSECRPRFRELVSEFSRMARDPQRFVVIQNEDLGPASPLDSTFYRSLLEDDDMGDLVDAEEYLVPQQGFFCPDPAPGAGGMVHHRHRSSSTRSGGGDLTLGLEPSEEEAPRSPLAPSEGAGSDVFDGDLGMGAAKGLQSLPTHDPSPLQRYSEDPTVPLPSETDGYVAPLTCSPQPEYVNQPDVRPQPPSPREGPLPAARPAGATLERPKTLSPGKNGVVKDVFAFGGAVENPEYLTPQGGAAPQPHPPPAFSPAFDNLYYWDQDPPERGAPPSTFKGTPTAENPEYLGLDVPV
# [4] = SK-BR-3 cell growth inhibitors, pilot screen, 24 h, human (AID 572); details: SK-BR-3 viability, CellTiter-Glo luminescence, at 10 µM, stronger effect = lower value;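 also: compound exposure lasted between 18 and 24 h rather than exactly 24 h; 100% = carrier-treated control wells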
# [5] = HUVEC growth inhibition – cell-based, human, primary screen (AID 575;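 active = viability at or below 30% in both replicate assays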;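 also: 100% = median of untreated cell wells with 0.1% DMSO on each plate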); details: HUVEC proliferation, CellTiter-Glo luminescence, 72 h; at 10 µM; stronger effect = lower value
# Summary of the method: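 Test system: primary human umbilical vein endothelial cells. Quantity: 1250 cells/well. Compound: single 10 µM dose, 0.1% DMSO, from 5x medium stock. Timing: 72 h treatment at 37 °C. Detection: ATP-based CellTiter-Glo luminescent read. Benchmarks: vehicle and MePR control wells. Format: 384-well plates coated with collagen.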
# [6] = growth inhibitors of H69AR lung tumor, primary screen, human, duplicate replicates (AID 580;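 active = viability at or under a set limit in both replicates, limit being median viability minus 3 SD, cut at about 48% in these data, passing the limit was not always enough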;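 also: 100% = mean luminescence of untreated wells and 0% = no signal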); details: H69AR lung tumor cells viability, ATP luminescence, 72 h; at 10 µM; stronger effect = lower value
# [7] = reversal of MRP1-mediated doxorubicin resistance, pilot screen, H69AR cells, doxorubicin co-treatment (AID 601;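 active = viability loss from added drug above about 55%, and viability with drug at most 40%, in both replicates, limit read from the data, passing the limit was not always enough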); details: CellTiter-Glo, 72 h, at 10 µM; for differential viability (reversal): stronger effect = higher value
# [8] = 384-well plate pilot, post-Golgi transport modulator project, inhibition of yeast transport mutant growth (AID 636; in the data active = inhibition above about 31%); details: absorbance 615 nm, about 18 h, stronger effect = higher value
# [9] = growth suppression of yeast trafficking mutant, preliminary HTS, modulators of trafficking downstream of Golgi apparatus project, 1536-format plate, OD 615 nm (AID 637; in the data active = inhibition above about 30%); details: yeast transport mutant growth, absorbance 615 nm, 18 h; stronger effect = higher value
# [10] = H69AR cells + 2 uM doxorubicin, measured here: viability with 2 uM doxorubicin, stronger effect = lower value
# [11] = H69AR cells, compound alone cytotoxicity
Structure (SMILES),inhibition [1],viability [2],Her2 level [3],viability [4],viability [5],viability [6],differential viability (reversal) ([7]; H69AR cells + 2 uM doxorubicin),"viability [7, 10]","viability [7, 11]",inhibition [8],inhibition [9]
COC(=O)c1c(C)n(Cc2ccc3c(c2)OCO3)c2ccc(O)cc12,6% (inactive),116%,95% (inactive),116% (inactive),54.5% (inactive),105% (inactive),5.33% (inactive),100%,105%,-3.6% (inactive),-1.94% (inactive)
CCOP(=S)(OCC)c1ccc(N(C)C)cc1,0% (inactive),92.5%,104% (inactive),92.5% (inactive),93.6% (inactive),78.3% (inactive),-9.22% (inactive),87.5%,78.3%,4.29% (inactive),-12.1% (inactive)
COC(=O)C1C2c3ccccc3OC1(C)N=c1s/c(=C/c3cnn(C)c3C)c(=O)n12 (configuration not stated),7% (inactive),–,–,98% (inactive),83.4% (inactive),91.8% (inactive),2.92% (inactive),88.8%,91.8%,-0.81% (inactive),8.18% (inactive)
CCOC(=O)C1=C(N)OC(C)=C(C(=O)OCCOC)C12C(=O)Nc1ccccc12 (configuration not stated),5% (inactive),–,–,85% (inactive),92% (inactive),98.2% (inactive),-9.01% (inactive),107%,98.2%,-4.52% (inactive),1.64% (inactive)
COc1ccc(CCNC(=O)c2c(N)n(CCN3CCOCC3)c3nc4ccccc4nc23)cc1,0% (inactive),104%,87.5% (inactive),104% (inactive),–,19.3% (active),-20.5% (inactive),39.8%,19.3%,3.82% (inactive),1.82% (inactive)
NCCc1ccc(O)cc1,0% (inactive),112%,112% (inactive),112% (inactive),103% (inactive),96.2% (inactive),4.17% (inactive),92.1%,96.2%,-5% (inactive),-21.1% (inactive)
CCCCCCC(N)CC(=O)O (configuration not stated),0% (inactive),106%,122% (inactive),106% (inactive),95.1% (inactive),94.8% (inactive),5.24% (inactive),89.6%,94.8%,-1.69% (inactive),-8.17% (inactive)
c1ccc2c(c1)[nH]c1cnccc12,0% (inactive),–,–,100% (inactive),70.2% (inactive),83% (inactive),2.26% (inactive),80.7%,83%,-0.78% (inactive),0.5% (inactive)
CCCCOc1ccc(CN2CCN(CCO)CC2)cc1,0% (inactive),74%,91.5% (inactive),74% (inactive),94.7% (inactive),90.1% (inactive),12.2% (inactive),77.9%,90.1%,1.17% (inactive),-1.64% (inactive)
COc1ccccc1N(CC(=O)NC1CCCCC1)C(=O)c1cnn(C(C)C)c1,7% (inactive),96.5%,104% (inactive),96.5% (inactive),103% (inactive),106% (inactive),8.82% (inactive),97.2%,106%,1.08% (inactive),-5.24% (inactive)
CCOc1c(P(=S)(N(C)C)N(C)C)c(C)nn1-c1ccccc1,1% (inactive),83%,120% (inactive),83% (inactive),98.6% (inactive),101% (inactive),17% (inactive),84.1%,101%,-2.24% (inactive),-11% (inactive)
CC1(C)C(c2ccccc2)=NC(c2cccnc2)N1O (configuration not stated),0% (inactive),106%,96% (inactive),106% (inactive),106% (inactive),95.3% (inactive),-4.39% (inactive),99.7%,95.3%,-6.76% (inactive),5.74% (inactive)
O=C(Cc1ccccc1)OC(COCc1ccccc1)CN1CCOCC1 (configuration not stated),3% (inactive),83%,99% (inactive),83% (inactive),88.3% (inactive),94.2% (inactive),4.79% (inactive),89.4%,94.2%,-7.47% (inactive),-0.98% (inactive)
O=C1CC(N2CCC(n3c(=O)[nH]c4ccccc43)CC2)C(=O)N1c1ccc(F)cc1 (configuration not stated),5% (inactive),93.5%,67.5% (inactive),93.5% (inactive),80.7% (inactive),103% (inactive),3.01% (inactive),100%,103%,-4.74% (inactive),-6.5% (inactive)
